Measured values from ChEMBL document CHEMBL3868591, “Melokhanines A-J, Bioactive Monoterpenoid Indole Alkaloids with Diverse Skeletons from Melodinus khasianus” (J Nat Prod, 2016).
Converted amounts (≈) assume the structure as drawn.

Legend:
[1] = Cytotoxicity against human MCF7 cells after 48 hrs by MTT assay; format: functional, cell-based; details: MCF7, 48 h
How it was run: (§1)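 MTT read-out. Each cell line was exposed in triplicate to a range of concentrations for 48 h, with cisplatin as positive control.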

Staphylococcus aureus = test: Antibacterial activity against Staphylococcus aureus […] after 24 hrs by broth microdilution method; format: functional
How it was run: (§2)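 MIC determined by broth microdilution, three independent replicates. Strains used were P. aeruginosa ATCC 27853, E. faecalis ATCC 10541, E. coli ATCC 11775, S. aureus […] and K. pneumoniae ATCC 13883. Cefotaxime served as positive control.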

Escherichia coli = test: Antibacterial activity against Escherichia coli ATCC 11775 after 24 hrs by broth microdilution method; format: functional; how it was run: as §2
[2] = Cytotoxicity against human SW480 cells after 48 hrs by MTT assay; format: functional, cell-based; details: SW480, 48 h; how it was run: as §1
[3] = Cytotoxicity against human A549 cells after 48 hrs by MTT assay; format: functional, cell-based; details: A549, 48 h; how it was run: as §1
[4] = Cytotoxicity against human SMMC7721 cells after 48 hrs by MTT assay; format: functional, cell-based; details: SMMC-7721, 48 h; how it was run: as §1
Enterococcus faecalis = test: Antibacterial activity against Enterococcus faecalis ATCC 10541 after 24 hrs by broth microdilution method; format: functional; how it was run: as §2
[5] = Cytotoxicity against human HL60 cells after 48 hrs by MTT assay; format: functional, cell-based; details: HL-60, 48 h; how it was run: as §1
Klebsiella pneumoniae = test: Antibacterial activity against Klebsiella pneumoniae ATCC 13883 after 24 hrs by broth microdilution method; format: functional; how it was run: as §2
Pseudomonas aeruginosa = test: Antibacterial activity against Pseudomonas aeruginosa ATCC 27853 after 24 hrs by broth microdilution method; format: functional; how it was run: as §2
[6] = Antifungal activity against Trichophyton mentagrophytes ATCC 4439 after 48 hrs by broth microdilution method; format: functional
How it was run: (§3)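 Dermatophyte MICs obtained by broth microdilution in three independent replicates, with griseofulvin as positive control.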

Nannizzia gypsea = test: Antifungal activity against Microsporum gypseum CBS 118893 after 48 hrs by broth microdilution method; format: functional; details: CBS 118893, 48 h; how it was run: as §3
[7] = Antifungal activity against Microsporum ferrugineum CBS 457.80 after 48 hrs by broth microdilution method; format: functional; how it was run: as §3
Microsporum canis = test: Antifungal activity against Microsporum canis CBS 113480 after 48 hrs by broth microdilution method; format: functional; details: CBS 113480, 48 h; how it was run: as §3
[8] = Antifungal activity against Trichophyton terrestre after 48 hrs by broth microdilution method; format: functional; how it was run: as §3
[9] = Antifungal activity against Trichophyton ajelloi E1501 after 48 hrs by broth microdilution method; format: functional; details: Arthroderma uncinatum; how it was run: as §3
[10] = Antifungal activity against Epidermophyton floccosum CBS 566.94 after 48 hrs by broth microdilution method; format: functional; how it was run: as §3
[11] = DSM 30083 = JCM 1649 = ATCC 11775, 24 h

| Compound | IC50 [1] [µM] | MIC (Staphylococcus aureus) [µM] | MIC (Escherichia coli; [11]) [µM] | IC50 [2] [µM] | IC50 [3] [µM] | IC50 [4] [µM] | MIC (Enterococcus faecalis; ATCC 10541, 24 h) [µM] | IC50 [5] [µM] | MIC (Klebsiella pneumoniae; ATCC 13883, 24 h) [µM] | MIC (Pseudomonas aeruginosa; ATCC 27853, 24 h) [µM] | further results |
| --- | --- | --- | --- | --- | --- | --- | --- | --- | --- | --- | --- |
| CC[C@@]12CCCN3CC[C@]4(C(=O)c5ccccc5N4C(=O)C1)[C@H]32 | > 40 | > 150 | > 150 | > 40 | > 40 | > 40 | 5 (≈ 1.55 µg/mL) | > 40 | > 150 | 2 (≈ 0.621 µg/mL) | – |
| C/C=C1/CN2CCc3c([nH]c4ccccc34)[C@@H]2C[C@@H]1[C@H](CO)C(=O)OC | – | > 150 | > 150 | – | – | – | 18 (≈ 6.38 µg/mL) | – | > 150 | 2 (≈ 0.709 µg/mL) | – |
| CC[C@@]12CCCN3CC[C@@]4(O)c5ccccc5N(C(=O)CC1)[C@]324 | – | > 150 | > 150 | – | – | – | > 150 | – | > 150 | 2 (≈ 0.625 µg/mL) | – |
| COC1=CC(=O)C[C@@H](C)[C@]12Oc1c(Cl)c(OC)cc(OC)c1C2=O [GRISEOFULVIN] | – | – | – | – | – | – | – | – | – | – | MIC [6]: 18 µM (≈ 6.35 µg/mL); MIC (Nannizzia gypsea): 9 µM (≈ 3.17 µg/mL); MIC [7]: 35 µM (≈ 12.3 µg/mL); MIC (Microsporum canis): 18 µM (≈ 6.35 µg/mL); MIC [8]: 35 µM (≈ 12.3 µg/mL); MIC [9]: 71 µM (≈ 25 µg/mL); MIC [10]: 9 µM (≈ 3.17 µg/mL) |
| CC[C@]12C=CN3c4ccccc4C(=O)[C@]34CCN(CCC1)[C@H]24 | > 40 | > 150 | > 150 | > 40 | > 40 | > 40 | 42 (≈ 12.4 µg/mL) | > 40 | > 150 | 2 (≈ 0.589 µg/mL) | – |
| CCO[C@@H]1C[C@@]2(CC)CCCN3CC[C@]4(C(=O)c5ccccc5N14)[C@H]32 | > 40 | > 150 | 147 (≈ 50 µg/mL) | > 40 | > 40 | > 40 | 147 (≈ 50 µg/mL) | > 40 | > 150 | 4 (≈ 1.36 µg/mL) | – |
| CO[C@H]1CCN2CCc3c([nH]c4ccccc34)[C@@]3(C(=O)O)CCC=C1[C@H]23 | > 40 | > 150 | 71 (≈ 25 µg/mL) | > 40 | > 40 | > 40 | 71 (≈ 25 µg/mL) | > 40 | > 150 | 4 (≈ 1.41 µg/mL) | – |
| CO/N=C(\C(=O)N[C@@H]1C(=O)N2C(C(=O)O)=C(COC(C)=O)CS[C@H]12)c1csc(N)n1 [CEFOTAXIME] | – | 0.4 (≈ 0.182 µg/mL) | 1.7 (≈ 0.774 µg/mL) | – | – | – | 0.4 (≈ 0.182 µg/mL) | – | 1.7 (≈ 0.774 µg/mL) | 0.4 (≈ 0.182 µg/mL) | – |
| CC[C@@]12CCCN3CC[C@]4(C(=O)c5ccccc5N4[C@@H](OC)C1)[C@H]32 | > 40 | > 150 | 75 (≈ 24.5 µg/mL) | > 40 | > 40 | > 40 | 150 (≈ 49 µg/mL) | > 40 | > 150 | 19 (≈ 6.2 µg/mL) | – |
| CC[C@@]12CCCN3CCc4c(n(c5ccccc45)C(=O)C1)[C@H]32 | – | > 150 | 85 (≈ 25 µg/mL) | – | – | – | 2 (≈ 0.589 µg/mL) | – | > 150 | 5 (≈ 1.47 µg/mL) | – |
| CC[C@@]12CCCN3CC[C@]4(C(=O)c5ccccc5N4[C@H](OC)C1)[C@H]32 | > 40 | > 150 | 150 (≈ 49 µg/mL) | > 40 | > 40 | > 40 | 5 (≈ 1.63 µg/mL) | > 40 | > 150 | 5 (≈ 1.63 µg/mL) | – |
| CC[C@@]12CCCN3CC[C@@H](c4ccccc4NC(=O)CC1)[C@]32O | > 40 | > 150 | > 150 | > 40 | > 40 | > 40 | 39 (≈ 12.3 µg/mL) | > 40 | > 150 | 5 (≈ 1.57 µg/mL) | – |
| CC[C@@]12CCCN3CC[C@]4(C(=O)c5ccccc5N4[C@@H](O)[C@H]1O)[C@H]32 | > 40 | > 150 | 150 (≈ 49.3 µg/mL) | > 40 | > 40 | > 40 | 75 (≈ 24.6 µg/mL) | > 40 | 150 (≈ 49.3 µg/mL) | 19 (≈ 6.24 µg/mL) | – |
| CC[C@@]12CCCN3C(=O)C[C@H]4c5cc(O)ccc5N(C(=O)CC1)C432 (some centres undefined) | – | 19 (≈ 6.2 µg/mL) | 76 (≈ 24.8 µg/mL) | – | – | – | 19 (≈ 6.2 µg/mL) | – | > 150 | 19 (≈ 6.2 µg/mL) | – |
| CC[C@]12C=Cn3c4c(c5ccccc53)CCN(CCC1)[C@@H]42 | – | > 150 | > 150 | – | – | – | 22 (≈ 6.12 µg/mL) | – | > 150 | 22 (≈ 6.12 µg/mL) | – |
| CC[C@@H]1CN2CC[C@]34c5ccccc5-n5c3c(cc(C(=O)O)c5=O)[C@H]1C[C@H]24 [MELODININE C] | – | > 150 | > 150 | – | – | – | > 150 | – | 69 (≈ 25 µg/mL) | 4 (≈ 1.45 µg/mL) | – |
| CC[C@]12CCCN(CC[C@]3(O)C(=O)Nc4ccccc43)[C@H]1OCC2 | > 40 | 75 (≈ 24.8 µg/mL) | 19 (≈ 6.28 µg/mL) | > 40 | > 40 | > 40 | 75 (≈ 24.8 µg/mL) | > 40 | 150 (≈ 49.6 µg/mL) | 19 (≈ 6.28 µg/mL) | MIC [6]: 150 µM (≈ 49.6 µg/mL); MIC (Nannizzia gypsea): 150 µM (≈ 49.6 µg/mL); MIC [7]: 75 µM (≈ 24.8 µg/mL); MIC (Microsporum canis): 38 µM (≈ 12.6 µg/mL); MIC [8]: > 150 µM; MIC [9]: 150 µM (≈ 49.6 µg/mL); MIC [10]: 150 µM (≈ 49.6 µg/mL) |
| CC[C@@]12CCCN3C(=O)C=C(c4ccccc4NC(=O)CC1)[C@]32O | – | > 150 | > 150 | – | – | – | 2 (≈ 0.653 µg/mL) | – | > 150 | 5 (≈ 1.63 µg/mL) | – |
| CC[C@@]12CCCN3CC[C@]4(C(=O)c5ccccc5N4[C@@H](OC)[C@H]1O)[C@H]32 | > 40 | > 150 | 73 (≈ 25 µg/mL) | > 40 | > 40 | > 40 | 73 (≈ 25 µg/mL) | > 40 | > 150 | 18 (≈ 6.16 µg/mL) | – |
| CC[C@@H]1CN2CC[C@]34c5ccccc5-n5c3c(cc(C(N)=O)c5=O)[C@H]1C[C@H]24 [LEUCONICINE A] | – | > 150 | > 150 | – | – | – | > 150 | – | 69 (≈ 24.9 µg/mL) | 2 (≈ 0.723 µg/mL) | – |
| CCC1=CN2CC[C@]34c5ccccc5-n5c3c(cc(C(=O)OC)c5=O)[C@H]1C[C@H]24 | – | > 150 | 66 (≈ 24.7 µg/mL) | – | – | – | 66 (≈ 24.7 µg/mL) | – | 133 (≈ 49.8 µg/mL) | 2 (≈ 0.749 µg/mL) | – |
| RAUWOLFIA SERPENTINA | – | > 150 | – | – | – | – | – | – | – | – | MIC (Escherichia coli; DSM 30083 = JCM 1649 = ATCC 11775): 142 µM; MIC (Enterococcus faecalis): 71 µM; MIC (Klebsiella pneumoniae): > 150 µM; MIC (Pseudomonas aeruginosa): 4 µM |
| CC[C@]12CCCn3c(C=O)cc(c31)-c1ccccc1NC(=O)CC2 [RHAZINAL] | – | > 150 | > 150 | – | – | – | 19 (≈ 6.13 µg/mL) | – | 77 (≈ 24.8 µg/mL) | 2 (≈ 0.645 µg/mL) | – |
